These results are taken from ChEMBL document CHEMBL1148028, “Design and synthesis of urea and thiourea derivatives and their inhibitory activities on lipopolysaccharide-induced NO production” (Bioorg Med Chem Lett, 2007).

Activity calls are given as the source filed them. The rule behind the calls is not given here.

The first assay has as its system RAW. The experiment in a line: Inhibition of LPS-induced NO production in RAW 264.7 cells at 0.1 uM after 20 hrs. It is filed as functional. The following applies: Mus musculus.
As a reminder, the inhibition is the share of the control response that was lost under treatment. For the compound `N=C(N)NN` [PIMAGEDINE], the inhibition at 0.1 µM is 85%.

Another assay has as its system RAW. The experiment in a line: Inhibition of LPS-induced NO production in RAW 264.7 cells at 5 uM after 20 hrs. The format is functional, cell-based. The following applies: Mus musculus. An outline of the steps:
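Cells plated in 10% FBS–DMEM for 24 h, then given 1% FBS medium with LPS (1 µg/mL) plus compound for 20 h. Accumulated nitrite assayed by Griess reaction (10 min, room temp), absorbance 570 nm, quantified by sodium nitrite calibration. Percent inhibition relative to LPS-only control, n = 3.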
In general, IC50 refers to the concentration that inhibits the measured activity by half. Turning to `NC(=S)Nc1ccc(OCCn2c3ccccc3c3ccccc32)cc1`, the IC50 worked out at 5.31 µM and testing at 5 µM gave an inhibition of 55%.
Consider `O=C(O)CNC(=S)Nc1ccc(OCCn2c3ccccc3c3ccccc32)cc1`, for which it took 0.153 µM to reach half-maximal inhibition (IC50) and testing at 5 µM gave an inhibition of 87%.
`NC(=O)Nc1ccc(OCCn2c3ccccc3c3ccccc32)cc1` returned an inhibition at 5 µM of 24%.
`CN(C(N)=O)c1ccc(OCCn2c3ccccc3c3ccccc32)cc1` came in with an inhibition at 5 µM of 8%.
`CCN(C(N)=O)c1ccc(OCCn2c3ccccc3c3ccccc32)cc1` had an inhibition at 5 µM of 25%.
Turning to `CCOC(=O)CNC(=O)Nc1ccc(OCCn2c3ccccc3c3ccccc32)cc1`, the inhibition at 5 µM was 38%.
`CNC(=S)Nc1ccc(OCCn2c3ccccc3c3ccccc32)cc1` registered an IC50 of 0.73 µM and an inhibition at 5 µM of 80%.
`CC(C)NC(=O)Nc1ccc(OCCn2c3ccccc3c3ccccc32)cc1` gave an inhibition at 5 µM of 15%.
Regarding `NC(=S)N(CC1CC1)c1ccc(OCCn2c3ccccc3c3ccccc32)cc1`, the inhibition at 5 µM was found to be 34%.
Compound `O=C(Nc1ccccc1)Nc1ccc(OCCn2c3ccccc3c3ccccc32)cc1` had an inhibition at 5 µM of 28%.
Compound `NC(=O)N(CC1CC1)c1ccc(OCCn2c3ccccc3c3ccccc32)cc1` yielded a half-maximal inhibitory concentration (IC50) of 3.12 µM and an inhibition at 5 µM of 61%.
The compound `CCN(C(N)=S)c1ccc(OCCn2c3ccccc3c3ccccc32)cc1` returned an inhibition at 5 µM of 33%.
The compound `CCNC(=O)Nc1ccc(OCCn2c3ccccc3c3ccccc32)cc1` yielded an inhibition at 5 µM of 30%.
The same measure, in the same setting: to `CCCNC(=O)Nc1ccc(OCCn2c3ccccc3c3ccccc32)cc1` belongs 14%.
In turn, `CCNC(=S)Nc1ccc(OCCn2c3ccccc3c3ccccc32)cc1` returned an IC50 of 0.901 µM and an inhibition at 5 µM of 90%.
The compound `O=C(O)CNC(=O)Nc1ccc(OCCn2c3ccccc3c3ccccc32)cc1` had an inhibition at 5 µM of 43%.
Take `CCOC(=O)CNC(=S)Nc1ccc(OCCn2c3ccccc3c3ccccc32)cc1`: testing at 5 µM gave an inhibition of 41%.

The next assay deals with RAW. The experiment in a line: Inhibition of iNOS protein expression in LPS-stimulated mouse RAW 264.7 cells at 10 uM after 20 hrs by Western blot analysis. The format is functional, cell-based.
Conditions: not given
An outline of the steps: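 Cells (1.5 × 10⁶ per 60-mm dish) given LPS (1 µg/mL) with or without compound for 20 h, then lysed. 20 µg lysate protein run on 8% SDS-PAGE, blotted to PVDF, probed for mouse iNOS and actin, ECL detection. iNOS band density normalized to actin; means ± SD of three densitometric analyses.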
(In general: A western blot detects proteins with antibodies after separation by electrophoresis.)
Regarding `CNC(=S)Nc1ccc(OCCn2c3ccccc3c3ccccc32)cc1`, the outcome was Active.

The next assay concerns RAW. The experiment in a line: Inhibition of iNOS mRna expression in LPS-stimulated mouse RAW 264.7 cells at 10 uM after 6 hrs by RT-PCR analysis. The format is functional, cell-based.
Conditions: not given
An outline of the steps: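 Cells (1.8 × 10⁶ per 60-mm dish) stimulated with LPS (1 µg/mL) with or without compound for 6 h, washed twice with PBS. Total RNA extracted with Trizol; iNOS and β-actin mRNA assessed by RT-PCR.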
In the case of `CNC(=S)Nc1ccc(OCCn2c3ccccc3c3ccccc32)cc1`, the result was Active.
